pIC50: −log10 of the molar value. Calls of active or inactive are those of the source. No cut-off for these calls is given here.
Key:
[1] = Selectivity index, ratio of IC50 for human MRC5 cells to IC50 for chloroquine-resistant Plasmodium falciparum FcB1R/Colombia; type: toxicity, cell-based; conditions: read-out: Ratio CC50/IC50
How it was run: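 SI is CC50 on MRC-5 over IC50 against FcB1R. MRC-5 cells were seeded at 5000 per well and treated after 24 h with two-fold dilutions in RPMI + 5% FCS (DMSO <0.5%). Incubation was 7 days at 37 °C, 5% CO2. Read-out was MTT, as % reduction of absorbance at 540 nm versus untreated cultures. CC50 is the concentration giving 50% cytotoxicity.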

[2] = Cytotoxicity against human MRC5 cells after 7 days by MTT assay; type: cell-based
How it was run: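 MRC-5 human embryonic lung cells were seeded at 5000 per well and washed after 24 h. Two-fold drug dilutions were added in RPMI + 5% FCS, with final DMSO below 0.5%. Plates were held at 37 °C in 5% CO₂ for 7 days. MTT absorbance at 540 nm was compared with untreated controls. CC₅₀ is the concentration causing 50% cytotoxicity.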

Plasmodium falciparum [3] = test: Antimalarial activity after 24 hrs against chloroquine-resistant Plasmodium falciparum FcB1R/Colombia by [3H]hypoxanthine uptake; type: functional, organism-based
How it was run: (§1)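 Asynchronous P. falciparum cultures on human erythrocytes (1% parasitaemia, 1% final haematocrit) exposed to serial dilutions of drug for 24 h at 37 °C, then [3H]hypoxanthine added for another 24 h. Cells freeze-thawed, harvested onto glass-fibre filters and scintillation counted. Incorporation compared with drug-free control on the same plate. IC50 taken from concentration-response curve, mean ± SD of independent experiments. DMSO ≤0.1%.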

Plasmodium falciparum [4] = test: Antimalarial activity after 24 hrs against chloroquine-resistant Plasmodium falciparum K1/Thailand by [3H]hypoxanthine uptake; type: functional, organism-based; how it was run: as §1
Mus musculus = species on record: Mus musculus; test: Toxicity in Plasmodium berghei ANKA 65 infected Swiss CD1 mice (Mus musculus); type: organism-based; conditions: in vivo
Plasmodium berghei [5] = test: Antimalarial activity as reduced parasitaemia in Plasmodium berghei ANKA 65 infected Swiss CD1 mice (Mus musculus) at 40 mg/kg/day peroral dose then intraperitoneal for 4 days; type: functional; design: scale not given: the % may be the effect or the level left; conditions: route oral
How it was run: (§2)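 Female Swiss CD-1 mice (4 weeks old, 20–25 g), three per group, infected intraperitoneally with about 10⁷ P. berghei ANKA 65-parasitized erythrocytes from an infected donor. The first dose was given orally in 100% DMSO at infection, then intraperitoneally on the following 4 days. Infected DMSO-dosed mice served as controls. Read-outs were parasitaemia reduction at day 4 and excess MST, the % prolongation of mean survival time versus controls.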

Plasmodium berghei [6] = test: Antimalarial activity as increased MST in Plasmodium berghei ANKA 65 infected Swiss CD1 mice (Mus musculus) at 40 mg/kg peroral dose day 1 followed by intraperitoneal dose for 4 days; type: functional
How it was run: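 Female Swiss CD-1 mice, four weeks old, 20-25 g, three per group. Infected ip with about 10^7 P. berghei ANKA 65 parasitized erythrocytes from a donor mouse. Dosed orally at 40 mg/kg in 100% DMSO at infection, then ip for the following 4 days. Controls were infected DMSO-dosed mice. Excess MST is the percent prolongation of mean survival time over controls.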

Plasmodium falciparum [7] = test: Antimalarial activity against chloroquine-sensitive Plasmodium falciparum THAI/Thailand as [3H]hypoxanthine uptake after 24 hrs by semi-automated micro dilution; type: functional, organism-based; how it was run: as §1
Plasmodium berghei [8] = test: Antimalarial activity as increased mean survival time in Plasmodium berghei ANKA 65 infected Swiss CD1 mice (Mus musculus) at 10 mg/kg peroral dose day 1 with intraperitoneal dose over 4 days; type: functional, organism-based; design: dose 10 mg/kg; how it was run: as §2
Plasmodium berghei [9] = test: Antimalarial activity as reduced parasitaemia in Plasmodium berghei ANKA 65 infected Swiss CD1 mice (Mus musculus) at 10 mg/kg/day peroral dose then intraperitoneal dose for 4 days; type: functional; design: scale not given: the % may be the effect or the level left; conditions: route oral; how it was run: as §2

Compound	selectivity ratio [1]	CC50 at 168 h [2] [µM]	pIC50 (Plasmodium falciparum [3])	also measured
CCN(CC)CCCCC(=O)OCc1cc(NC(=O)CN2CCCCC2)cc(Nc2ccnc3cc(Cl)ccc23)c1	89	–	–	–
O=C(CN1CCCCC1)Nc1cc(Nc2ccnc3cc(Cl)ccc23)cc(C(=O)N2CCN(Cc3ccccc3)CC2)c1	296	15	7.30	–
O=C(CN1CCCCC1)Nc1cc(COC(=O)CCN2CCCCC2)cc(Nc2ccnc3cc(Cl)ccc23)c1	158	–	–	–
CN(C)CCNC(=O)OCc1cc(NC(=O)CN2CCCCC2)cc(Nc2ccnc3cc(Cl)ccc23)c1	304	3.1	7.99	–
CCN(CC)CCCNC(=O)OCc1cc(NC(=O)CN2CCCCC2)cc(Nc2ccnc3cc(Cl)ccc23)c1	434	6.3	7.84	–
O=C(CN1CCCCC1)Nc1cc(Nc2ccnc3cc(Cl)ccc23)cc(C(=O)NCCN2CCOCC2)c1	> 546	> 32	7.23	–
O=C(CN1CCCCC1)Nc1cc(Nc2ccnc3cc(Cl)ccc23)cc(C(=O)N2CCCCC2)c1	> 112	> 32	6.54	–
O=C(CN1CCCCC1)Nc1cc(COC(=O)CN2CCCCC2)cc(Nc2ccnc3cc(Cl)ccc23)c1	231	–	–	–
O=C(CN1CCCCC1)Nc1cc(CNCCN2CCCC2)cc(Nc2ccnc3cc(Cl)ccc23)c1	182	–	–	–
CN(C)CCNCc1cc(NC(=O)CN2CCCCC2)cc(Nc2ccnc3cc(Cl)ccc23)c1	1150	–	–	–
O=C(CN1CCCCC1)Nc1cc(Nc2ccnc3cc(Cl)ccc23)cc(C(=O)N2CCOCC2)c1	> 298	> 32	6.97	–
CN(C)CCN(C)C(=O)c1cc(NC(=O)CN2CCCCC2)cc(Nc2ccnc3cc(Cl)ccc23)c1	851	16	7.73	–
CN1CCN(C(=O)c2cc(NC(=O)CN3CCCCC3)cc(Nc3ccnc4cc(Cl)ccc34)c2)CC1	833	16	7.72	pIC50 (Plasmodium falciparum [4]): 7.29; Activity (Mus musculus): Non-toxic; Activity (Plasmodium berghei [5]): 99.96%; Activity (Plasmodium berghei [6]; route oral): 150%; pIC50 (Plasmodium falciparum [7]): 7.42
CN(C)CCCNCc1cc(NC(=O)CN2CCCCC2)cc(Nc2ccnc3cc(Cl)ccc23)c1	174	–	–	–
O=C(CN1CCCCC1)Nc1cc(Nc2ccnc3cc(Cl)ccc23)cc(C(=O)NCCN2CCCC2)c1	1024	17	7.78	–
O=C(CN1CCCCC1)Nc1cc(CNCCN2CCCCC2)cc(Nc2ccnc3cc(Cl)ccc23)c1	648	–	8.18	–

Compound	selectivity ratio [1]	CC50 at 168 h [2] [µM]	pIC50 (Plasmodium falciparum [3])	also measured
O=C(CN1CCCCC1)Nc1cc(Nc2ccnc3cc(Cl)ccc23)cc(C(=O)O)c1	–	> 32	< 6.00	–
O=C(CN1CCCCC1)Nc1cc(COC(=O)NCCN2CCOCC2)cc(Nc2ccnc3cc(Cl)ccc23)c1	> 259	> 12.5	7.32	pIC50 (Plasmodium falciparum [4]): 7.71; pIC50 (Plasmodium falciparum [7]): 7.41
O=C(CN1CCCCC1)Nc1cc(Nc2ccnc3cc(Cl)ccc23)cc(C(=O)N2CCN(c3ccccc3)CC2)c1	106	16	6.82	–
CCN(CC)CCCC(C)Nc1ccnc2cc(Cl)ccc12 (stereo unspecified) [CHLOROQUINE]	–	50	–	Activity (Plasmodium berghei [8]): Active; Activity (Plasmodium berghei [9]): 100%; Activity (Mus musculus): Non-toxic
O=C(CN1CCCCC1)Nc1cc(CO)cc(Nc2ccnc3cc(Cl)ccc23)c1	281	12.5	–	Activity (Mus musculus): Non-toxic; Activity (Plasmodium berghei [5]): 100%; Activity (Plasmodium berghei [6]; route oral): 110%
O=C(CN1CCCCC1)Nc1cc(CNCCN2CCOCC2)cc(Nc2ccnc3cc(Cl)ccc23)c1	406	–	8.10	Activity (Mus musculus): Non-toxic; Activity (Plasmodium berghei [5]): 100%; Activity (Plasmodium berghei [6]): Active
CN1CCN(CCCNC(=O)OCc2cc(NC(=O)CN3CCCCC3)cc(Nc3ccnc4cc(Cl)ccc34)c2)CC1	–	6.3	–	–
CN(C)CCCNC(=O)c1cc(NC(=O)CN2CCCCC2)cc(Nc2ccnc3cc(Cl)ccc23)c1	> 177	> 32	6.74	–
O=C(CN1CCCCC1)Nc1cc(COC(=O)CCCCN2CCOCC2)cc(Nc2ccnc3cc(Cl)ccc23)c1	887	–	–	Activity (Mus musculus): Non-toxic; Activity (Plasmodium berghei [5]): 99.8%; Activity (Plasmodium berghei [6]; route oral): 73%
O=C(CN1CCCCC1)Nc1cc(COC(=O)CCCCCN2CCCCC2)cc(Nc2ccnc3cc(Cl)ccc23)c1	456	–	–	–
O=C(CN1CCCCC1)Nc1cc(COC(=O)NCc2ccccc2)cc(Nc2ccnc3cc(Cl)ccc23)c1	> 347	> 12.5	7.44	–
O=C(CN1CCCCC1)Nc1cc(COC(=O)CCCCN2CCCCC2)cc(Nc2ccnc3cc(Cl)ccc23)c1	806	–	–	–
O=C(CN1CCCCC1)Nc1cc(COC(=O)NCCN2CCCCC2)cc(Nc2ccnc3cc(Cl)ccc23)c1	1120	12.5	7.95	pIC50 (Plasmodium falciparum [4]): 8.01; Activity (Mus musculus): Non-toxic; Activity (Plasmodium berghei [5]): 100%; Activity (Plasmodium berghei [6]; route oral): 50%; pIC50 (Plasmodium falciparum [7]): 7.71
CCN(CC)Cc1cc(Nc2ccnc3cc(Cl)ccc23)ccc1O.Cl	2500	12	8.32	pIC50 (Plasmodium falciparum [4]): 8.03; Activity (Plasmodium berghei [8]): Active; Activity (Plasmodium berghei [9]): 100%; Activity (Mus musculus): Non-toxic; pIC50 (Plasmodium falciparum [7]): 8.34
CN(C)CCNC(=O)c1cc(NC(=O)CN2CCCCC2)cc(Nc2ccnc3cc(Cl)ccc23)c1	478	15	7.50	–
